Compound activity: PubChem BioAssay, several laboratories
Compounds with a hit are over-represented: about 3% of the library has one in this group of screens.
Exocytosis inh: blocks lytic granule exocytosis; TALL-104 LAMP-1 surface exposure, flow cytometry; cells stimulated with thapsigargin and PMA; inhibition, % at 10 µM; actives 0.66% (n = 360,000); AID 651702;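 active means inhibition above about 55%, limit read from the data; inconclusive means no clear call, values can overlap the other calls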
HNF4A DNA FP: change in binding of human HNF4 alpha to DNA; activity change, % at 10 µM; HNF4a-FITC DNA binding, fluorescence polarization, 1 h; actives 0.3% (n = 360,000); in the data active means activity change above about 30%, passing the limit was not always enough
Cardio protect: modulators protecting cardiomyocytes from myocardial damage; H9c2 cardiomyocytes, H2O2 injury protection, ATPLite, 2 h; protection from H2O2 cell death, % at 20 µM; actives 0.63% (n = 360,000);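 active means compounds giving at least 50% protection of heart cells from peroxide-induced death in the single-dose screen, raw or plate-pattern-corrected value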
Myeloid diff MLP: promotes myeloid progenitor differentiation; ER-HoxA9 myeloid progenitors, lysozyme-GFP differentiation, flow cytometry; calls only at 10 µM; actives 1% (n = 360,000);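 active means normalized GFP-positive differentiation at or above the plate's own cutoff, the solvent-only control mean plus 3 SD; inconclusive means no clear call, values can overlap the other calls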;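 further: cells exposed to compound for four days before flow analysis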
SENP1 FRET inh: blocks the human SENP1 SUMO protease catalytic domain. recombinant SENP1 catalytic domain, CyPet-SUMO1-YPet FRET cleavage. inhibition, % at 10 µM. actives 0.21% (n = 360,000);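 active means inhibition at least 30% at 10 µM, raw YFP signal under a set limit, fluorescence ratio 0.5 to 1.5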
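Compound: 10 µM single point, 0.5% DMSO; Test system: hSENP1 catalytic domain, recombinant; Timing: 50 min reaction at room temperature; Technique: FRET, CFP and YFP emission; Control set: no-enzyme wells low, DMSO-plus-enzyme wells high control.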
DSG3 Ab inh: human desmoglein-3 autoantibody binding inhibition; P32926; DSG3-coupled beads, scFv-anti-DSG3-GFP binding, flow cytometry; stronger effect = lower value; binding (percent of control), % at 10 µM; actives 0.48% (n = 310,000); AID 588358;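 active means binding more than 3 SD below its plate's average and above zero; inconclusive means below that plate limit but binding exactly zero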;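 further: hits lower antibody fragment binding to DSG3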
Target sequence (P32926 whole entry, looked up, the tested form may be a part): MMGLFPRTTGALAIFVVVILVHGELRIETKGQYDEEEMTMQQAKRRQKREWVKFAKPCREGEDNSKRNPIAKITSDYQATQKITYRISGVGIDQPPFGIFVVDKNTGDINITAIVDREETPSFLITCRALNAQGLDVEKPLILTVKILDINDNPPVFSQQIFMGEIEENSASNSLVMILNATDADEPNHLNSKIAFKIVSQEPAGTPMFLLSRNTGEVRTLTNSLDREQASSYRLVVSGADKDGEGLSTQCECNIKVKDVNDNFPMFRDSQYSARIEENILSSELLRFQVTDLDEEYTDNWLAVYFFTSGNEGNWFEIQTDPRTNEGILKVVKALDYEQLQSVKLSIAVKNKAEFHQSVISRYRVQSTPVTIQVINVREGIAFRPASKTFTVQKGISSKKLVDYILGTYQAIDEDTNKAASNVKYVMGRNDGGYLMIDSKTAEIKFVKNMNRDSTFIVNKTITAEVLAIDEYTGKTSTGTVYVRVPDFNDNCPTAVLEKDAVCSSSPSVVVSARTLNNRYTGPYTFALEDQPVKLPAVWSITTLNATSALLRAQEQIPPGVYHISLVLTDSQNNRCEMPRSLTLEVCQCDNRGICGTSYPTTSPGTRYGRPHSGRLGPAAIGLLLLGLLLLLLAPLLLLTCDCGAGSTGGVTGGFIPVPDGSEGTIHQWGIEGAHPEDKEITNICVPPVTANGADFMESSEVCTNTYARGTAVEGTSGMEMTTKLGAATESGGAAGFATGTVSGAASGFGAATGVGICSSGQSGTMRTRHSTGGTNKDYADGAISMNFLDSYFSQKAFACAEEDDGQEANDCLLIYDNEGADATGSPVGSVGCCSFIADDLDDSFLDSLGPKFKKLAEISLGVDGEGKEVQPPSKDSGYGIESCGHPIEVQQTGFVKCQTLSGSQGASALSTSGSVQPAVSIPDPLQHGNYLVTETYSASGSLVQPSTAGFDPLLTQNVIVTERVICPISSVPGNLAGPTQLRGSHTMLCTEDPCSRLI
Of the large screens only hits and unclear results are named; the others gave an inactive call.

O=C(CN1CC[C@@]2(O)CCCC[C@H]2[C@@H]1c1ccc(F)cc1)NCc1ccco1	none
O=C(CSc1nnc(CNC(=O)c2ccc(F)cc2)o1)NCc1ccc2c(c1)OCO2	none
COc1cc2c(C#N)c(N3CCc4ccccc4C3)nc(N)c2c(N)n1	Myeloid diff MLP active
CCOc1ccc(-n2nc3ccc(NC(=O)c4ccc5c(c4)OCCO5)cc3n2)cc1	DSG3 Ab inh 5.0
CCOC(=O)c1[nH]c(C)c(C(=O)Nc2ccc(Cl)cc2)c1C	none
NS(=O)(=O)c1cccc(NS(=O)(=O)c2ccc(/C=C/C(=O)OCC(=O)c3ccccc3)cc2)c1	none
O=C(Oc1cccc2cccnc12)c1cccs1	Myeloid diff MLP active
COc1ccc(CCNc2nc(-c3cccnc3)nc3ccccc23)cc1OC	Cardio protect 51 (no result: DSG3 Ab inh)
CCOC(=O)C1=CCN(S(=O)(=O)c2ccccc2C)C1c1ccc(F)cc1 (centres undefined)	none (no result: DSG3 Ab inh)
CC1(C)CC(N2CCCCC2)=CC(=[N+]2CCCCC2)C1	Myeloid diff MLP active (no result: DSG3 Ab inh)
CC(C)(C)Nc1nc2nonc2nc1NC(C)(C)C	Myeloid diff MLP active
O=C(O)CSCC(=O)Nc1ccccc1SCCS(=O)(=O)c1ccc(Cl)cc1	Myeloid diff MLP active
O=C1Nc2ccccc2C1Cc1ccccc1 (centres undefined)	none
C[C@@H]1CCCCO[C@@H](CN(C)C(=O)CCCN(C)C)[C@@H](C)CN([C@H](C)CO)C(=O)c2cc(NC(=O)CCC(F)(F)F)ccc2O1	none (no result: DSG3 Ab inh)
c1ccc(CNc2nc(-c3cccnc3)nc3ccccc23)cc1	none
CCN1C(=O)[C@H]2[C@H]3CN=C(SCC(=O)c4ccccc4)N3[C@@](C)(C(=O)OC)[C@H]2C1=O	none
Cc1ccccc1C(=O)O/N=C(\N)Cc1cccs1	none
O=c1c[n+]([O-])c2ccccc2n1OCc1c(F)cccc1F	Myeloid diff MLP active
CCCCCC1C(C(=O)OCC)C(=O)NC1(C(=O)OCC)C(=O)OCC (centres undefined)	Exocytosis inh 95
N#CCCN/N=C(/Cc1nc2ccccc2[nH]1)c1cccc(Cl)c1	Myeloid diff MLP active
COc1ccc(/C=C2\CCn3c2nc2ccccc2c3=O)cc1OC	none
Cc1ccc2sc(NC(=O)C3CC3)nc2c1C	DSG3 Ab inh inconclusive
COc1ccc(OC)c2sc(NC(=O)c3ccc(S(=O)(=O)N4CCOCC4)cc3)nc12	DSG3 Ab inh -17
CC1CCCCN1S(=O)(=O)c1ccc(C(=O)Nc2nnc(-c3ccncc3)o2)cc1 (centres undefined)	none
COc1cc(C(=O)Nc2ccc(NC(=O)C3CCCCC3)nc2)cc(OC)c1OC	none
CCc1cc(/C(Cc2ccc3ccccc3n2)=N\O)c(O)cc1O	none
O=C(NNC(=O)C1CCN(C(=O)Nc2ccccc2)CC1)c1ccc(F)cc1	none (no result: DSG3 Ab inh)
Cc1nc2ccc(NC(=O)c3ccc(S(=O)(=O)N4CCOCC4)cc3)cc2s1	DSG3 Ab inh 81
CCCOc1ccc(CNC(=O)c2ccc3c(c2)N(CC)CCS3)cc1	Myeloid diff MLP active
Cc1c(C(=O)N(C)Cc2ccc(F)cc2)sc(=O)n1Cc1ccccc1C#N	none (no result: DSG3 Ab inh)
O=C(O)c1ccc2c(c1)S(=O)(=O)c1cc(N3CCN(c4cnccn4)CC3)ccc1C2=O	Cardio protect 50
O=c1[nH]c(N2CCN(Cc3ccccc3)CC2)nc2c1CCC2	none (no result: DSG3 Ab inh)
COc1cc(NC(=O)CSc2nnc3c(C)cc4c(C)ccc(C)c4n23)c(C(=O)O)cc1OC	none
CNC(=O)COc1ncnc2scc(-c3ccc(F)cc3)c12	none
O=C(c1n[nH]c(=O)c2ccccc12)N1CCN(Cc2ccc3c(c2)OCO3)CC1	none
COc1ccc(CCNC(=O)C(=O)NCC2CCCN2S(=O)(=O)c2cc(C)ccc2C)cc1 (centres undefined)	Cardio protect 75.6, DSG3 Ab inh inconclusive
CCCCCCCCCC[n+]1cccc2c3ccccc3ccc21	Exocytosis inh 70 (no result: Myeloid diff MLP)
Cc1cc(C)n2nc(C(=O)N/N=C/c3c4ccccc4cc4ccccc34)nc2n1	Cardio protect 64.2, Myeloid diff MLP inconclusive
CC(=O)Nc1ccc(S(=O)(=O)N(C)CC(=O)OCC(=O)N2CC(C)OC(C)C2)cc1 (centres undefined)	none
Cc1ccc2c(c1C)NC(C(=O)O)C1CC=CC21 (centres undefined)	DSG3 Ab inh 35
COCCNC(=S)N/N=C/c1c2ccccc2cc2ccccc12	none
CCN1CC=C2C(C#N)=C(N)C(C#N)(C#N)C(c3cc(Cl)ccc3Cl)C2C1 (centres undefined)	Myeloid diff MLP active
O=C(Oc1cccc2cccnc12)c1ccco1	none
CC(OC(=O)Cc1n[nH]c(=O)c2ccccc12)C(=O)Nc1ccc(F)cc1Cl (centres undefined)	Cardio protect 69
COc1ccc(C(=O)OCC(=O)NC2CCCCCC2)cc1OC	DSG3 Ab inh inconclusive
CCOC(=O)CSc1nc2sc(C)c(C)c2c(=O)[nH]1	Cardio protect 52
CCOc1cc(N2CCOCC2)c(OCC)cc1NC(=O)Cn1[nH]c(=O)c2ccccc2c1=O	Cardio protect 79.4
CCN(CC)C(=O)c1ccc(-c2nnc(Nc3ccc(O)cc3)c3ccccc23)cc1	Cardio protect 58.8
CC1(c2nnc(Cc3ccccc3)o2)CC(c2ccc(OC(F)(F)F)cc2)=NO1 (centres undefined)	none
CCOc1ccccc1NC(=O)CN1C(=O)C(=O)N(Cc2ccco2)C1=O	none
COc1cccc(C2NC(=O)NC(C)=C2C(=O)Nc2ccc(C)cc2)c1OC (centres undefined)	Myeloid diff MLP active
Cc1ccc(NC(C(=O)c2ccccc2)c2ccccc2)cc1 (centres undefined)	none
CCOC(=O)N1CCC2(O)CCCCC2C1c1ccc(F)cc1 (centres undefined)	DSG3 Ab inh 86
CC(=O)Nc1ccc(S(=O)(=O)N(Cc2cccnc2)Cc2cc3ccccc3[nH]c2=O)cc1	Cardio protect 64
COc1ccc(-c2cc(C(=O)NC3CCCC3)c3ccccc3n2)cc1OC	none
COc1ccc(-c2ccc3c(c2)S(=O)(=O)c2cccc(C(=O)NC4CCCCC4)c2C3=O)cc1OC	DSG3 Ab inh 53.9
O=S(=O)(c1ccc2oc(=S)[nH]c2c1)N1CCCCC1	Myeloid diff MLP active
COCCN1C(=O)/C(=C/c2ccc(N3CCCC3)cc2C)SC1=S	Myeloid diff MLP active
Clc1ccc(/C(Cc2nc3ccccc3[nH]2)=N\Nc2ccccc2)cc1	none
CC(=O)Nc1ccc(S(=O)(=O)NCC2CCC(C(=O)N3CCCCC3)CC2)cc1 (centres undefined)	none
CC(=O)c1ccc(NC(=O)CN2C(=O)/C(=C/C=C/c3ccccc3)SC2=S)cc1	DSG3 Ab inh 80
